From ChEMBL document CHEMBL4431326, “Tumor Targeting with Novel 6-Substituted Pyrrolo [2,3-d] Pyrimidine Antifolates with Heteroatom Bridge Substitutions via Cellular Uptake by Folate Receptor α and the Proton-Coupled Folate Transporter and Inhibition of de Novo Purine Nucleotide Biosynthesis” (J Med Chem, 2016)
Calls of active or inactive are those of the source. The rule behind the calls is not given here.

Legend:
IGROV-1 [1] = experiment: Antiproliferative activity against human IGROV1 cells expressing human FR-alpha/PCFT assessed as reduction in cell viability measured after 96 hrs by Cell-Titer Blue fluorescence analysis; type: functional, cell-based; settings: IGROV-1, 96 h
IGROV-1 [2] = experiment: Antiproliferative activity against human IGROV1 cells expressing human FR-alpha/PCFT assessed as reduction in cell viability measured after 96 hrs in presence of folic acid by Cell-Titer Blue fluorescence analysis; type: functional, cell-based; settings: IGROV-1, 96 h
IGROV-1 [3] = experiment: Antitumor activity against human IGROV1 cells xenografted into folate-deficient diet fed SCID mouse assessed as tumor growth at 28 mg/kg, iv administered […] post 2 days of tumor implantation measured on day 20 relative to control; type: functional
Procedure, shortened: (§1)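 Female NCR SCID mice (11 weeks old, ~20 g) are fed a folate-deficient diet from 14 days before implant. IGROV1 fragments (30–60 mg) are trocar-implanted subcutaneously in both flanks, and mice are randomised at 5/group. Tail-vein dosing starts on day 2: 28 mg/kg/inj Q3dx5, or 96 or 150 mg/kg/inj Q3dx4. Vehicle is 5% ethanol, 1% Tween-80, 0.5% NaHCO3 in water at pH 6.5. Caliper tumor mass is (a×b²)/2, T/C is taken when controls reach 700–1200 mg, and weights are recorded daily.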

IGROV-1 [4] = experiment: Antitumor activity against human IGROV1 cells xenografted into folate-deficient diet fed SCID mouse assessed as tumor cell kill at 28 mg/kg, iv administered […] post 2 days of tumor implantation measured on day 20; type: functional; procedure, shortened: as §1
IGROV-1 [5] = experiment: Antitumor activity against human IGROV1 cells xenografted into folate-deficient diet fed SCID mouse assessed as tumor growth at 96 mg/kg, iv administered […] post 2 days of tumor implantation measured on day 20 relative to control; type: functional
Procedure, shortened: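 Female NCR SCID mice, 11 weeks, ~20 g, on folate-deficient or standard diet from 14 days pre-implant; bilateral s.c. IGROV1 fragments (30–60 mg); 5 mice/group; tail-vein dosing from day 2 (Q3d schedules) in 5% ethanol, 1% Tween-80, 0.5% NaHCO3, water, pH 6.5; caliper mass (a×b²)/2; T/C and T−C delay.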

IGROV-1 [6] = experiment: Antitumor activity against human IGROV1 cells xenografted into folate-deficient diet fed SCID mouse assessed as tumor growth delay at 96 mg/kg, iv administered […] post 2 days of tumor implantation; type: functional
IGROV-1 [7] = experiment: Antitumor activity against human IGROV1 cells xenografted into folate-deficient diet fed SCID mouse assessed as tumor cell kill at 96 mg/kg, iv administered […] post 2 days of tumor implantation measured on day 20; type: functional
[8] = Toxicity in folate-deficient diet fed SCID mouse xenografted with human IGROV1 cells assessed as body weight loss at 28 mg/kg, iv administered […] post 2 days of tumor implantation measured during compound treatment; type: organism-based; settings: in vivo, 48 h; procedure, shortened: as §1
[9] = Toxicity in folate-deficient diet fed SCID mouse xenografted with human IGROV1 cells assessed as body weight loss at 28 mg/kg, iv administered […] post 2 days of tumor implantation measured after 48 hrs of last dosage; type: organism-based; settings: in vivo; procedure, shortened: as §1
[10] = Toxicity in folate-deficient diet fed SCID mouse xenografted with human IGROV1 cells assessed as body weight loss at 96 and 150 mg/kg, iv administered […] post 2 days of tumor implantation measured after 48 hrs of last dosage; type: organism-based; settings: in vivo; procedure, shortened: as §1
[11] = Toxicity in standard diet fed SCID mouse xenografted with human IGROV1 cells assessed as body weight loss at 28 mg/kg, iv administered […] post 2 days of tumor implantation measured during compound treatment; type: organism-based; settings: in vivo, 48 h
Procedure, shortened: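 Standard-diet female NCR SCID mice bearing bilateral s.c. IGROV1 fragments; i.v. tail-vein dosing from day 2 post-implant, Q3dx5, vehicle 5% ethanol/1% Tween-80/0.5% NaHCO3 in water, pH 6.5; mice weighed and assessed daily during and after treatment; weight loss recorded as nadir.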

[12] = Cytotoxicity in RFC-null Chinese hamster R2 cells assessed as reduction in cell viability measured after 96 hrs by Cell-Titer Blue fluorescence analysis; type: cell-based; settings: Cricetulus griseus, R2, 96 h
[13] = Cytotoxicity in PCFT-null Chinese hamster R2 cells assessed as reduction in cell viability measured after 96 hrs by Cell-Titer Blue fluorescence analysis; type: cell-based; settings: Cricetulus griseus, R2, 96 h
KB [14] = experiment: Antiproliferative activity against human KB cells expressing human RFC/FR-alpha/PCFT assessed as reduction in cell viability measured after 96 hrs by Cell-Titer Blue fluorescence analysis; type: functional, cell-based
KB [15] = experiment: Antiproliferative activity against human KB cells expressing human RFC/FR-alpha/PCFT assessed as reduction in cell viability measured after 96 hrs in presence of folic acid by Cell-Titer Blue fluorescence analysis; type: functional, cell-based
[16] = target: T1, GAR transformylase/AICAR transformylase (Homo sapiens) (UniProt P31939+P22102); experiment: Inhibition of GARFTase/AICARFTase in human KB cells expressing RFC/FR-alpha/PCFT assessed as cell growth inhibition measured after 96 hrs in presence of 60 uM adenosine by Cell-Titer Blue fluorescence analysis; type: cell-based
[17] = target: T1, GAR transformylase/AICAR transformylase (Homo sapiens); experiment: Inhibition of GARFTase/AICARFTase in human KB cells expressing RFC/FR-alpha/PCFT assessed as cell growth inhibition measured after 96 hrs in presence of 10 uM thymidine by Cell-Titer Blue fluorescence analysis; type: cell-based
[18] = target: Bifunctional purine biosynthesis protein ATIC (Homo sapiens) (UniProt P31939); experiment: Inhibition of AICARFTase in human KB cells expressing RFC/FR-alpha/PCFT assessed as cell growth inhibition measured after 96 hrs in presence of 320 uM AICA by Cell-Titer Blue fluorescence analysis; type: cell-based
[19] = target: Folate receptor alpha (Homo sapiens) (UniProt P15328); experiment: Displacement of [3H]folic acid from human FR-alpha receptor expressed in Chinese hamster RT16 cells measured after 15 mins relative to folic acid; type: cell-based; set-up: concentration or dose not given beside the values
[20] = target: T2, Proton-coupled folate transporter (Homo sapiens) (UniProt Q96NT5); experiment: Inhibition of [3H]MTX uptake at human PCFT expressed in Chinese hamster R2/PCFT4 cells at 10 uM and pH 5.5 measured after 5 mins; type: cell-based
T2 sequence (whole entry): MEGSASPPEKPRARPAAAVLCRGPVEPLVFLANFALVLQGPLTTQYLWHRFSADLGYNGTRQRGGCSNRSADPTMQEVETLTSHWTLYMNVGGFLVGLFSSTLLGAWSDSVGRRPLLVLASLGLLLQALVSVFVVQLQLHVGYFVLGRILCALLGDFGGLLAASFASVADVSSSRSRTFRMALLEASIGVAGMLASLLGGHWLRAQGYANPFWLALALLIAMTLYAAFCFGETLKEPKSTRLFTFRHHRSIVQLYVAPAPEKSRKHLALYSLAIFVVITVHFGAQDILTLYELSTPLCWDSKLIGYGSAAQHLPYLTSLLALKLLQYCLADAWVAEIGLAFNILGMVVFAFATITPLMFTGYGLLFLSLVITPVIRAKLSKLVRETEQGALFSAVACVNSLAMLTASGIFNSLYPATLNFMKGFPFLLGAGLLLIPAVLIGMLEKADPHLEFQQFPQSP

[21] = target: T2, Proton-coupled folate transporter (Homo sapiens); experiment: Inhibition of [3H]MTX uptake at human PCFT expressed in Chinese hamster R2/PCFT4 cells at 10 uM and pH 6.8 measured after 5 mins; type: cell-based
[22] = target: T2, Proton-coupled folate transporter (Homo sapiens); experiment: Inhibition of [3H]MTX uptake at human PCFT expressed in Chinese hamster R2/PCFT4 cells at 1 uM and pH 5.5 measured after 5 mins; type: cell-based
[23] = target: T3, Proton-coupled folate transporter (Homo sapiens, UniProt Q96NT5); experiment: Inhibition of [3H]MTX uptake at human PCFT expressed in Chinese hamster R2/PCFT4 cells at pH 5.5 measured after 5 mins by Dixon plot analysis; type: cell-based
T3 sequence (Q96NT5 whole entry): T2 sequence (whole entry)

[24] = target: T4, Trifunctional purine biosynthetic protein adenosine-3 (Homo sapiens, UniProt P22102); experiment: Inhibition of GARFTase in human KB cells expressing RFC/FR-alpha/PCFT assessed as decrease in incorporation of [14C(U)]-glycine into [14C]formyl GAR incubated for 1 hr followed by addition of [14C(U)]-glycine measured after 16 hrs in presence of azaserine; type: cell-based
T4 sequence (P22102 whole entry): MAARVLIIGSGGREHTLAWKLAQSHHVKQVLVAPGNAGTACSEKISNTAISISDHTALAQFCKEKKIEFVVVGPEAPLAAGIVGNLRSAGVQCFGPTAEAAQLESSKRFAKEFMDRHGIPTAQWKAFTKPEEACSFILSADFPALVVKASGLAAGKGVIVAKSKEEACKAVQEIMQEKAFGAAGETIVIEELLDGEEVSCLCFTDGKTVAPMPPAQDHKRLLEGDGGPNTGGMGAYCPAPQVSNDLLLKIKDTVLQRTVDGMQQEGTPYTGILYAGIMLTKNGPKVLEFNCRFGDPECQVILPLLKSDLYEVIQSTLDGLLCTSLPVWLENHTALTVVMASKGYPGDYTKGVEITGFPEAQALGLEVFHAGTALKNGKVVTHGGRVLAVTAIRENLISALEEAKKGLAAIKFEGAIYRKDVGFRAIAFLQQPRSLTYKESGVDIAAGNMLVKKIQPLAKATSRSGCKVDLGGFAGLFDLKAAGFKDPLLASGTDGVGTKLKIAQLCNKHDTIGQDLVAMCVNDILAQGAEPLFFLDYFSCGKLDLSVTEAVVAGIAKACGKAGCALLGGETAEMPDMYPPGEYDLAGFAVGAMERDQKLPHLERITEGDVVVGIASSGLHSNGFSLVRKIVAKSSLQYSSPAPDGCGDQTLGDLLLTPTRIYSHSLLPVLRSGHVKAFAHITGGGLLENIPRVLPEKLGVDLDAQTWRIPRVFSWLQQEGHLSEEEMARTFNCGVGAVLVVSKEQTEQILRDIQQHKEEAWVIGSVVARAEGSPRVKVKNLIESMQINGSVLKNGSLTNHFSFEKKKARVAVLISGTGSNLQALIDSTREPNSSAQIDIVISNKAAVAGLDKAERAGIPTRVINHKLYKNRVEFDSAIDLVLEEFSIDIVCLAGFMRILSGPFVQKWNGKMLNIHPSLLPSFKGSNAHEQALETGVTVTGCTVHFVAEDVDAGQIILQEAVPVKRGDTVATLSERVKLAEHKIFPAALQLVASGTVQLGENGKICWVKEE

[25] = target: T4, Trifunctional purine biosynthetic protein adenosine-3; experiment: Inhibition of recombinant N-terminal 6His-tagged human GARFTase assessed as formation of 5,8-dideazafolate from 10-formyl-5,8-dideazafolic acid measured at every 15 seconds over 20 min by spectrophotometric analysis
[26] = target: Folate receptor beta (Homo sapiens) (UniProt P14207); experiment: Displacement of [3H]folic acid from human FR-beta receptor expressed in Chinese hamster D4 cells measured after 15 mins relative to folic acid; type: cell-based
Chain of Folate receptor beta (Homo sapiens) (P14207 17-230 limits assumed): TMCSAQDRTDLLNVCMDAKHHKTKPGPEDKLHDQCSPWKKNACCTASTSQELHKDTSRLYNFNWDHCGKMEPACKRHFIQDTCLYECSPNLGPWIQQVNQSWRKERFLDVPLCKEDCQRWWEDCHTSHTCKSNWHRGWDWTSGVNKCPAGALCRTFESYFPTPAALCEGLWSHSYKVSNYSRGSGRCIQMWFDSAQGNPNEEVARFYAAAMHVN

Chain of Folate receptor alpha (Homo sapiens) (P15328 25-234 limits assumed): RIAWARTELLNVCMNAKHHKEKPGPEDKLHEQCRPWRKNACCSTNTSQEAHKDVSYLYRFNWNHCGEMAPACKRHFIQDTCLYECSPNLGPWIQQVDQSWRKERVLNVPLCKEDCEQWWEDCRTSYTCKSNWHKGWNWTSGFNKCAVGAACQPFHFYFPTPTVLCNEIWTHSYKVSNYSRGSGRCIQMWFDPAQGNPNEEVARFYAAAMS
T1 sequence (P31939 whole entry, looked up, one chain of several): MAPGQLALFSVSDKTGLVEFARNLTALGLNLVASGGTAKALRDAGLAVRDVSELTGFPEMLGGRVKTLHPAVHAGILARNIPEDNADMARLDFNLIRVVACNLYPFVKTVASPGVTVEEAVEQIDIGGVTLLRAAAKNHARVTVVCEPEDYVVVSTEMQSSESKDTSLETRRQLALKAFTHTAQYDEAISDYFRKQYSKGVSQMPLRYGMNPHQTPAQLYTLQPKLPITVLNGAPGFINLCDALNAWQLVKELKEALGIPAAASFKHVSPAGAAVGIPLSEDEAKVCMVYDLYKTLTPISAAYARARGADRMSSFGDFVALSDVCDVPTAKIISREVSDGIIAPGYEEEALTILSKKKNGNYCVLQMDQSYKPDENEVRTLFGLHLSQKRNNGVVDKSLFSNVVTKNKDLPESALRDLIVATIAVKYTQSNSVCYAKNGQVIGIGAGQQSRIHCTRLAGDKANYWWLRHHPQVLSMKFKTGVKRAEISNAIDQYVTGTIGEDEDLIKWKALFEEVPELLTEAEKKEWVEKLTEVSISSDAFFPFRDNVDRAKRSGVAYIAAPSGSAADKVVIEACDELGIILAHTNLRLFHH
Chain of Bifunctional purine biosynthesis protein ATIC (Homo sapiens) (P31939 whole entry, looked up): as the sequence (P31939 whole entry, looked up, one chain of several) above

Compound | IC50 [12] | IC50 [13] | IC50 (KB [14]) | IC50 (KB [15]) | inhibition [16] | inhibition [17] | inhibition [18] | inhibition [19] | inhibition [20] | inhibition [21] | inhibition [22] | Ki [23] | IC50 [24] | Ki [25] | other results
Nc1nc2[nH]c(CCCc3ccc(C(=O)N[C@@H](CCC(=O)O)C(=O)O)s3)cc2c(=O)[nH]1 | – | – | – | – | – | – | – | – | – | – | – | – | – | – | IC50 (IGROV-1 [1]): 0.00095 µM; IC50 (IGROV-1 [2]): 0.213 µM; T/C (IGROV-1 [3]): 35%; LCK (IGROV-1 [4]): 1.4; T/C (IGROV-1 [5]): 29%; Time (IGROV-1 [6]): 9 days; LCK (IGROV-1 [7]): 1.4; Activity [8]: 15%; Activity [9]: Non-Toxic; Activity [10]: Non-Toxic; Activity [11]: Non-Toxic
Nc1nc2[nH]c(CCN(C(=O)C(F)(F)F)c3ccc(C(=O)N[C@@H](CCC(=O)O)C(=O)O)cc3)cc2c(=O)[nH]1 | > 1 µM | > 1 µM | 0.00056 µM | 0.924 µM | inactive | Active | Active | < 15% | 80 to 90% | 40 to 60% | 30 to 60% | 0.8 µM | 0.00495 µM | 0.122 µM | –
Nc1nc2[nH]c(CCCc3ccc(C(=O)N[C@@H](CCC(=O)O)C(=O)O)cc3)cc2c(=O)[nH]1 | – | – | – | – | – | – | – | – | Active | 40 to 60% | Active | 0.22 µM | – | – | IC50 (IGROV-1 [2]): > 1 µM
CC(=O)N(CCc1cc2c(=O)[nH]c(N)nc2[nH]1)c1ccc(C(=O)N[C@@H](CCC(=O)O)C(=O)O)cc1 | > 1 µM | > 1 µM | 0.00257 µM | > 1 µM | inactive | Active | Active | < 15% | 80 to 90% | Active | 30 to 60% | 1.68 µM | 0.00558 µM | 0.062 µM | –
Nc1nc2[nH]c(CCN(C=O)c3ccc(C(=O)N[C@@H](CCC(=O)O)C(=O)O)cc3)cc2c(=O)[nH]1 | > 1 µM | > 1 µM | 0.00209 µM | > 1 µM | inactive | Active | Active | < 15% | 80 to 90% | Active | 30 to 60% | 0.73 µM | 0.00211 µM | 0.099 µM | –
Nc1nc2[nH]c(CCOc3ccc(C(=O)N[C@@H](CCC(=O)O)C(=O)O)cc3)cc2c(=O)[nH]1 | 0.94 µM | > 1 µM | 0.00034 µM | 0.704 µM | inactive | Active | Active | 60 to 110% | 80 to 90% | 40 to 60% | 30 to 60% | 0.64 µM | 0.00662 µM | 0.061 µM | inhibition [26]: 60 to 110%
Nc1nc2[nH]c(CCSc3ccc(C(=O)N[C@@H](CCC(=O)O)C(=O)O)cc3)cc2c(=O)[nH]1 | > 1 µM | > 1 µM | 0.00166 µM | > 1 µM | inactive | Active | Active | 60 to 110% | 80 to 90% | Active | 30 to 60% | 1.48 µM | 0.00525 µM | 0.201 µM | inhibition [26]: 60 to 110%
